The source of these data is publication PMC7191562 (ACS Omega, 2020).

The test system of this test is E. faecalis (MDR 14U0445). The experiment in a line: MIC antibacterial assay. Conditions: Enterococcus faecalis, 16 h. The format is cell-based. The method in brief:
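Clinical isolates grown from single colonies in LB at 37 °C to log phase, then set to 2 × 10⁵ CFU/mL in LB using 1 OD600 = 1 × 10⁹ CFU/mL. Peptide stock was 2 mg/mL in water. A 192 μg/mL peptide solution was twofold serially diluted in LB, then bacteria were added. Plates ran 16 h at 37 °C with A600 read-out, each peptide in triplicate.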

≈ marks a conversion by molar mass, not a printed value.

In general, MIC refers to the lowest concentration found to suppress growth. Lower therefore signals inhibition by little substance. Molecule `CC1(C)S[C@@H]2[C@H](NC(=O)[C@H](N)c3ccccc3)C(=O)N2[C@H]1C(=O)O` [Amp, Ampicillin] had an MIC of 2 µg/mL (≈ 5.72 µM).
